Key:
[1] = biological target: DNA gyrase subunit B (Escherichia coli) (UniProt P0AES6); experiment: Inhibition of Escherichia coli DNA ATCC 25922 gyrase B assessed as residual activity at 100 uM using relaxed pNO1 DNA as substrate incubated for 30 mins and measured by sybrGOLD staining based fluorescence assay; conditions: Escherichia coli ATCC 25922
Method in brief: (§1)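 Gyrase supercoiling with 1.5 U enzyme and 0.75 µg relaxed pNO1 plasmid. 30 min at 37 °C, stopped with pH 5.0 TF buffer. Triplex capture on immobilized biotinylated oligonucleotide, 30 min at room temperature. Residual activity at 100 µM; 1% DMSO negative control.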

DNA gyrase subunit B [2] = biological target: T1, DNA gyrase subunit B (Escherichia coli, UniProt P0AES6); experiment: Inhibition of Escherichia coli ATCC 25922 DNA gyrase B using relaxed pNO1 DNA as substrate incubated for 30 mins and measured by sybrGOLD staining based fluorescence assay
[3] = biological target: DNA gyrase subunit B (Staphylococcus aureus) (UniProt P0A0K8); experiment: Inhibition of Staphylococcus aureus DNA gyrase B assessed as residual activity at 100 uM using relaxed pNO1 DNA as substrate incubated for 30 mins and measured by sybrGOLD staining based fluorescence assay
DNA gyrase subunit B (Staphylococcus aureus), sequence (P0A0K8 2-644 limits assumed): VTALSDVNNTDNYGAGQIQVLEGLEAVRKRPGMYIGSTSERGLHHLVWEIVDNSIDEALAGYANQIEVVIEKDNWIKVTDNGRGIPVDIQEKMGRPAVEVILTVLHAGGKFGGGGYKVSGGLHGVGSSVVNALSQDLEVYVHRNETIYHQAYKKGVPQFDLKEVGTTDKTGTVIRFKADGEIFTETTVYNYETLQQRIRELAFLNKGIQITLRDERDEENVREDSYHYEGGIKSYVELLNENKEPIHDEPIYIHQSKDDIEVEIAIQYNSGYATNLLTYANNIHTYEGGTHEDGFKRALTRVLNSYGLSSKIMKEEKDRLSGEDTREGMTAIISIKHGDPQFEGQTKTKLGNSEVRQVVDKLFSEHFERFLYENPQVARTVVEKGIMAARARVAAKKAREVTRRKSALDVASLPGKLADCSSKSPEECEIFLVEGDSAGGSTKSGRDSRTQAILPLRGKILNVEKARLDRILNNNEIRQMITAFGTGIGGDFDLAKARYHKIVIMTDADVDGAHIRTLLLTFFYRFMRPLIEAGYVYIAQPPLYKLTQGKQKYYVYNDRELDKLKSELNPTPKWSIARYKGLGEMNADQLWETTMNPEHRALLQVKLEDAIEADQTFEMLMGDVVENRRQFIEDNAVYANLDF
Method in brief: as §1, with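 “temperature. Washed, SybrGOLD-stained, fluorescence 485/535 nm.” for “temperature.”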

DNA gyrase subunit B [4] = biological target: DNA gyrase subunit B (Staphylococcus aureus, UniProt P0A0K8); experiment: Inhibition of Staphylococcus aureus DNA gyrase B using relaxed pNO1 DNA as substrate incubated for 30 mins and measured by sybrGOLD staining based fluorescence assay
DNA gyrase subunit B (Staphylococcus aureus, UniProt P0A0K8), sequence (P0A0K8 whole entry): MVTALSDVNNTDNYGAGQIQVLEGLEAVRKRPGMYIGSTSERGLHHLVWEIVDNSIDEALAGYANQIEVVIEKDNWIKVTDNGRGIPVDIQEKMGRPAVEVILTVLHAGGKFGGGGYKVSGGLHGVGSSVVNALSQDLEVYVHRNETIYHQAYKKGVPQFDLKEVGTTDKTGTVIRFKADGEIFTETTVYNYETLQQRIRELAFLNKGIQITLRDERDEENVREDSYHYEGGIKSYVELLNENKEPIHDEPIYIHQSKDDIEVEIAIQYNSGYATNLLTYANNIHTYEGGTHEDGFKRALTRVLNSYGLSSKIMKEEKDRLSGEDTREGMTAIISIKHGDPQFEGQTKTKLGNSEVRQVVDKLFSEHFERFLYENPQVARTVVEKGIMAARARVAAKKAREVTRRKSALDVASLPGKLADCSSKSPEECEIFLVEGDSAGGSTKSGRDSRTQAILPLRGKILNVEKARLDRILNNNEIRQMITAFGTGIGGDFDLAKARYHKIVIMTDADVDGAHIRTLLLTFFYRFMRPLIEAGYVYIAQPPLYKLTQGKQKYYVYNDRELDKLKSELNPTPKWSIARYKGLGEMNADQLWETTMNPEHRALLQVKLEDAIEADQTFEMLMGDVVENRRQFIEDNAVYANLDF

[5] = Inhibition of Escherichia coli DNA gyrase using relaxed pBR322 DNA as substrate after 3 hrs by agarose electrophoresis
[6] = Inhibition of Staphylococcus aureus DNA gyrase using relaxed pBR322 DNA as substrate after 3 hrs by agarose electrophoresis
DNA gyrase subunit B [7] = biological target: T1, DNA gyrase subunit B; experiment: Binding affinity to Escherichia coli ATCC 25922 DNA gyrase B by surface plasmon resonance assay
Method in brief: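 Running buffer: 10 mM Hepes, 150 mM NaCl, 3 mM EDTA, 0.005% P20, pH 7.4, plus 1% DMSO. Injections at 30 µL/min for 90 s, 120 s dissociation. At least eight concentrations, three parallel titrations. Kd from 1:1 steady-state fit of responses 5 s before injection end.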

Row | SMILES | Activity [1] | IC50 (DNA gyrase subunit B [2]) | also measured
1 | COC(=O)CC(=O)N1CCC(NC(=O)c2cc3ccccc3[nH]2)CC1 | 100% |  | 
2 | COC(=O)CCC(=O)N1CCC(NC(=O)c2cc(Br)c(Br)[nH]2)CC1 |  | 20.9 µM | 
3 | O=C(NC1CCN(C(=O)c2ccc(O)c(O)c2)CC1)c1cc(Br)c(Br)[nH]1 |  | 2.84 µM | 
4 | CCOC(=O)C(=O)N1CCC(NC(=O)c2cc(Br)c(Br)[nH]2)CC1 |  | 4.35 µM | Activity [3]: 74%
5 | COC(=O)CCNC(=O)[C@H]1CC[C@@H](NC(=O)c2cc(Br)c(Br)[nH]2)CC1 | 100% |  | 
6 | O=C(O)CNC(=O)[C@H]1CC[C@@H](NC(=O)c2cc(Br)c(Br)[nH]2)CC1 | 100% |  | 
7 | O=C(O)CCC(=O)N1CCC(N(Cc2ccccc2)C(=O)c2cc3ccccc3[nH]2)CC1 | 100% |  | 
8 | O=C(O)CC(=O)N1CCN(C(=O)c2cc(Br)c(Br)[nH]2)CC1 |  | 1080 µM | IC50 (DNA gyrase subunit B [4]): Not Active
9 | O=C(O)CCNC(=O)[C@H]1CC[C@H](NC(=O)c2cc(Br)c(Br)[nH]2)CC1 | 100% |  | 
10 | COC(=O)CNC(=O)[C@H]1CC[C@H](CNC(=O)c2cc(Br)c(Br)[nH]2)CC1 | 100% |  | 
11 | COC(=O)CC(=O)N1CCC(NC(=O)c2cc(Br)c(Br)[nH]2)CC1 |  | 13.7 µM | 
12 | COC(=O)c1ccc(C(=O)N2CCC(NC(=O)c3cc4ccccc4[nH]3)CC2)cc1 | 88% |  | 
13 | CO[C@@H]1[C@@H](OC(N)=O)[C@@H](O)[C@H](Oc2ccc3c(O)c(NC(=O)c4ccc(O)c(CC=C(C)C)c4)c(=O)oc3c2C)OC1(C)C [NOVOBIOCIN] |  |  | IC50 [5]: 0.08 µM; IC50 [6]: 0.01 µM
14 | Nc1ncc(C(=O)N2CCN(C(=O)c3c[nH]c4ccccc34)CC2)[nH]1 | 100% |  | 
15 | O=C(O)CCNC(=O)[C@H]1CC[C@@H](NC(=O)c2cc(Br)c(Br)[nH]2)CC1 |  | 100 µM | 
16 | COC(=O)CCC(=O)N1CCC(N(Cc2ccccc2)C(=O)c2cc3ccccc3[nH]2)CC1 | 100% |  | 
17 | O=C(O)c1cccc(CN2CCC(NC(=O)c3cc(Br)c(Br)[nH]3)CC2)c1 |  | 49.5 µM | Kd (DNA gyrase subunit B [7]): 11.2 µM; Activity [3]: 100%
18 | COC(=O)CCCC(=O)N1CCC(NC(=O)c2cc(Br)c(Br)[nH]2)CC1 |  | 11.2 µM | 
19 | COC(=O)CCC(=O)N1CCC(NC(=O)c2ccc[nH]2)CC1 | 100% |  | 

Row | SMILES | Activity [1] | IC50 (DNA gyrase subunit B [2]) | also measured
20 | COC(=O)CCC(=O)N1CCC(N(Cc2ccccc2)C(=O)c2cc(Br)c(Br)[nH]2)CC1 | 100% |  | 
21 | COC(=O)CNC(=O)[C@H]1CC[C@H](NC(=O)c2cc(Br)c(Br)[nH]2)CC1 | 100% |  | 
22 | COC(=O)CCC(=O)N1CCC(NC(=O)c2[nH]c(C)c(Cl)c2Cl)CC1 |  | 20 µM | 
23 | COC(=O)CCNC(=O)[C@H]1CC[C@H](NC(=O)c2cc(Br)c(Br)[nH]2)CC1 | 100% |  | 
24 | C=CCN(C(=O)c1cc(Br)c(Br)[nH]1)C1CCN(C(=O)CCC(=O)O)CC1 | 29% |  | 
25 | O=C(NC1CCN(C(=O)c2ccc(O)c(O)c2)CC1)c1cc(Cl)c(Cl)[nH]1 |  | 8.08 µM | 
26 | COC(=O)CCC(=O)N1CCC(NC(=O)c2cc3ccccc3[nH]2)CC1 | 100% |  | 
27 | Nc1ncc(C(=O)N2CCN(C(=O)[C@@H]3CCCN3)CC2)[nH]1 | 100% |  | 
28 | C=CCN(C(=O)c1cc(Br)c(Br)[nH]1)C1CCN(C(=O)CCC(=O)OC)CC1 | 36% |  | 
29 | O=C(O)c1ccc(C(=O)N2CCC(NC(=O)c3cc4ccccc4[nH]3)CC2)cc1 | 100% |  | 
30 | Cc1[nH]c(C(=O)NC2CCN(C(=O)CCC(=O)O)CC2)c(Cl)c1Cl |  | 0.48 µM | 
31 | O=C(O)C(=O)N1CCC(NC(=O)c2cc(Br)c(Br)[nH]2)CC1 |  | 49.2 µM | 
32 | N#Cc1ccc(C(=O)N2CCC(NC(=O)c3cc(Br)c(Br)[nH]3)CC2)cc1 | 100% |  | 
33 | Nc1ncc(C(=O)N2CCN(C(=O)c3cccnc3)CC2)[nH]1 | 100% |  | 
34 | O=C(O)CCNC(=O)[C@H]1CC[C@H](CNC(=O)c2cc(Br)c(Br)[nH]2)CC1 | 100% |  | 
35 | O=C(O)CCCC(=O)N1CCC(NC(=O)c2cc(Br)c(Br)[nH]2)CC1 |  | 3.18 µM | Activity [3]: 71%
36 | CC(C)(C)OC(=O)N1CCC(NC(=O)c2cc(Br)c(Br)[nH]2)CC1 |  | > 50 µM | 
37 | O=C(NC1CCN(C(=O)c2ccc(O)c(O)c2)CC1)c1cc2ccccc2[nH]1 |  | 150 µM | 
38 | O=C(O)CCC(=O)N1CCC(NC(=O)c2ccc[nH]2)CC1 | 100% |  | 

Row | SMILES | Activity [1] | IC50 (DNA gyrase subunit B [2]) | also measured
39 | O=C(O)CCC(=O)N1CCC(NC(=O)c2cc3ccccc3[nH]2)CC1 | 100% |  | 
40 | O=C(O)CCC(=O)N1CCC(N(Cc2ccccc2)C(=O)c2cc(Br)c(Br)[nH]2)CC1 |  | 49.5 µM | Kd (DNA gyrase subunit B [7]): 11.2 µM
41 | Nc1ncc(C(=O)N2CCN(C(=O)c3ccc[nH]3)CC2)[nH]1 | 100% |  | 
42 | O=C(O)CCC(=O)N1CCC(NC(=O)c2cc(Br)c(Br)[nH]2)CC1 |  | 1.55 µM | Kd (DNA gyrase subunit B [7]): 12.6 µM; IC50 (DNA gyrase subunit B [4]; read-out: IC50): 93.8 µM
43 | O=C(O)CC(=O)N1CCC(NC(=O)c2cc(Br)c(Br)[nH]2)CC1 |  | 10.8 µM | Activity [3]: 80%
44 | O=C(O)c1ccc(C(=O)N2CCC(NC(=O)c3cc(Br)c(Br)[nH]3)CC2)cc1 |  | 14.9 µM | Kd (DNA gyrase subunit B [7]): 256 µM; Activity [3]: 84%
45 | COC(=O)c1ccc(CN2CCC(NC(=O)c3cc(Br)c(Br)[nH]3)CC2)cc1 | 100% |  | 
46 | C=CCN(C(=O)c1cc2ccccc2[nH]1)C1CCN(C(=O)CCC(=O)OC)CC1 | 100% |  | 
47 | CC(C)(C)OC(=O)N1CCC(NC(=O)c2cc3ccccc3[nH]2)CC1 | 100% |  | 
48 | COC(=O)CC(=O)N1CCN(C(=O)c2cc(Br)c(Br)[nH]2)CC1 | 78% |  | 
49 | Nc1ncc(C(=O)N2CCN(Cc3ccc[nH]3)CC2)[nH]1 | 100% |  | 
50 | O=C(O)CC(=O)N1CCC(NC(=O)c2cc3ccccc3[nH]2)CC1 |  | 100 µM | 
51 | COC(=O)CCNC(=O)[C@H]1CC[C@H](CNC(=O)c2cc(Br)c(Br)[nH]2)CC1 | 100% |  | 
52 | O=C(O)c1ccc(CN2CCC(NC(=O)c3cc(Br)c(Br)[nH]3)CC2)cc1 |  | 63.1 µM | Activity [3]: 100%
53 | COC(=O)CNC(=O)[C@H]1CC[C@@H](NC(=O)c2cc(Br)c(Br)[nH]2)CC1 | 100% |  | 
54 | COC(=O)c1ccc(C(=O)N2CCC(NC(=O)c3cc(Br)c(Br)[nH]3)CC2)cc1 |  | 480 µM | 
55 | C=CCN(C(=O)c1cc2ccccc2[nH]1)C1CCN(C(=O)CCC(=O)O)CC1 | 100% |  | 
56 | COC(=O)c1cccc(CN2CCC(NC(=O)c3cc(Br)c(Br)[nH]3)CC2)c1 | 100% |  | 
57 | O=C(O)CNC(=O)[C@H]1CC[C@H](NC(=O)c2cc(Br)c(Br)[nH]2)CC1 |  | 15.1 µM | 

From ChEMBL document CHEMBL4041481, “Linker-switch approach towards new ATP binding site inhibitors of DNA gyrase B” (Eur J Med Chem, 2017)
